According to ChEMBL document CHEMBL1154791, “Constituents of Polyalthia longifolia var. pendula” (J Nat Prod, 2009):

Legend:
A549 = experiment: Cytotoxicity against human A549 cells after 72 hrs by MTT assay; assay type: functional, cell-based
Summary of the method: (§1)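 Cells grown in RPMI1640 with 10% FBS, penicillin and streptomycin; log-phase cells seeded per well (MCF-7 1.0 × 10^4; A549 4.5 × 10^3). After 24 h, exposed to various concentrations for 72 h.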

MCF7 = experiment: Cytotoxicity against human MCF7 cells after 72 hrs by MTT assay; assay type: functional, cell-based; summary of the method: as §1

| SMILES | IC50 (A549; a549) | IC50 (MCF7; mcf7) | IC50 (A549; Homo sapiens, A549, 72 h, read-out: IC50) [µM] | IC50 (MCF7; Homo sapiens, MCF7, 72 h, read-out: IC50) [µM] |
| --- | --- | --- | --- | --- |
| COc1cc(/C=C/C(=O)NCCc2ccc(O)c(O)c2)ccc1O [N-TRANS-FERULOYLDOPAMINE] | Not Active | Not Active | – | – |
| CCCCC/C=C\C/C=C\CCCCCCCC(=O)OCC(O)CO (stereo not given) | Not Active | Not Active | – | – |
| COc1cc2c(cc1OC)[C@@H]1Cc3ccc(O)c(OC)c3C(=O)N1CC2 | Not Active | Not Active | – | – |
| COc1cc2c(cc1OC)[C@@H]1Cc3cc(O)c(OC)c(OC)c3C(=O)N1CC2 | Not Active | Not Active | – | – |
| COc1cc2c(cc1O)[C@@H]1Cc3cc(O)c(OC)cc3C(=O)N1CC2 | Not Active | Not Active | – | – |
| CC1=CCC[C@@H]2[C@@](C)(CC/C(C=O)=C\C(=O)O)[C@H](C)CC[C@@]12C | – | – | 3.1 | 3.7 |
| COc1cc2c(cc1O)[C@@H]1Cc3cc(OC)c(O)c(OC)c3C(=O)N1CC2 | Not Active | Not Active | – | – |
| COc1cc2c(cc1OC)[C@@H]1Cc3cc(O)cc(OC)c3C(=O)N1CC2 | Not Active | Not Active | – | – |
| CC1=CCC[C@@H]2[C@@](C)(CC/C(=C\C(=O)O)CO)[C@H](C)C[C@H](O)[C@@]12C | Not Active | Not Active | – | – |
| C=C1CCC[C@@H]2[C@@](C)(CC/C(=C\C(=O)O)CO)[C@H](C)C[C@H](O)[C@@]12C | Not Active | Not Active | – | – |
| COc1c(O)cc2c(c1OC)-c1nccc(C)c1C2=O [DARIENINE] | Not Active | Not Active | – | – |
| COc1cc2c(cc1OC)[C@@H]1Cc3ccc(O)c(O)c3C(=O)N1CC2 | Not Active | Not Active | – | – |
| COc1cc2c(cc1OC)[C@@H]1Cc3ccc(OC)c(OC)c3C(=O)N1CC2 | Not Active | Not Active | – | – |
| CC1=CC(=O)C[C@@H]2[C@@](C)(CC/C(C)=C\C(=O)O)[C@H](C)CC[C@@]12C | Not Active | Not Active | – | – |
| C[C@@H]1CC[C@]2(C)[C@H](CCC[C@]23CO3)[C@@]1(C)CC/C(=C\C(=O)O)CO | Not Active | Not Active | – | – |
